In ChEMBL document CHEMBL1138395, “Adamantane sulfone and sulfonamide 11-beta-HSD1 Inhibitors” (Bioorg Med Chem Lett, 2007):

Assays:
[1] = test system: Mus musculus; assay: Ex vivo inhibition of fat 11-beta-HSD1 in DIO mouse at 30 mg/kg, po after 1 hr; type: functional
Procedure, shortened: (§1)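 DIO mice dosed orally at 30 mpk; animals killed 1, 7 and 16 h after the dose and liver, fat and brain taken. Ex vivo 11-β-HSD1 activity (cortisol levels) in tissue was measured and percent inhibition expressed relative to vehicle-dosed animals; means from two animals per point.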

[2] = Volume of distribution at steady state in monkey at 2.5 mg/kg; type: ADME, organism-based, Macaca mulatta; design: dose 2.5 mg/kg; conditions: rhesus monkey, in vivo, read-out: Vdss
[3] = Plasma clearance in mouse at 10 mg/kg, iv; type: ADME, organism-based; design: dose 10 mg/kg, route intravenous
[4] = test system: Mus musculus; assay: Ex vivo inhibition of brain 11-beta-HSD1 in DIO mouse at 30 mg/kg, po after 16 hrs; type: functional; procedure, shortened: as §1
[5] = AUC in monkey at 2.5 mg/kg, po; type: ADME, organism-based, Macaca mulatta; design: dose 2.5 mg/kg, route oral; conditions: rhesus monkey, plasma
[6] = Oral bioavailability in monkey at 2.5 mg/kg; type: ADME, organism-based, Macaca mulatta; conditions: rhesus monkey, in vivo
[7] = Metabolic stability in monkey liver microsomes assessed as intrinsic clearance; type: ADME, Macaca mulatta, Microsome; conditions: rhesus monkey
Procedure, shortened: (§2)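 Intrinsic clearance (L/h/kg) determined from incubations with liver microsomes (mouse, monkey, human) or hepatocytes (mouse, monkey); values are means of three experiments.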

[8] = Half life in mouse at 10 mg/kg, iv; type: ADME, organism-based; design: dose 10 mg/kg, route intravenous; conditions: in vivo
[9] = Oral bioavailability in mouse at 10 mg/kg; type: ADME, organism-based; conditions: in vivo
[10] = AUC in mouse at 10 mg/kg, po; type: ADME, organism-based; design: dose 10 mg/kg, route oral; conditions: plasma
[11] = Metabolic stability in mouse liver microsomes assessed as compound remaining after 30 mins; type: ADME, Microsome; conditions: read-out: Stability
Procedure, shortened: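 Test compound incubated with mouse liver microsomes for 30 min; percent of parent compound remaining afterward reported.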

[12] = test system: Mus musculus; assay: Ex vivo inhibition of brain 11-beta-HSD1 in DIO mouse at 30 mg/kg, po after 1 hr; type: functional; procedure, shortened: as §1
[13] = Half life in monkey at 2.5 mg/kg, iv; type: ADME, organism-based, Macaca mulatta; design: dose 2.5 mg/kg, route intravenous; conditions: rhesus monkey, in vivo
[14] = Metabolic stability in mouse hepatocytes assessed as intrinsic clearance; type: ADME, cell-based, Liver, Hepatocyte; procedure, shortened: as §2
[15] = target: T1, 11-beta-hydroxysteroid dehydrogenase type 2 (Mus musculus, UniProt P51661); assay: Inhibition of mouse HSD2 assessed as interconversion of cortisone to cortisol
T1 sequence (P51661 whole entry): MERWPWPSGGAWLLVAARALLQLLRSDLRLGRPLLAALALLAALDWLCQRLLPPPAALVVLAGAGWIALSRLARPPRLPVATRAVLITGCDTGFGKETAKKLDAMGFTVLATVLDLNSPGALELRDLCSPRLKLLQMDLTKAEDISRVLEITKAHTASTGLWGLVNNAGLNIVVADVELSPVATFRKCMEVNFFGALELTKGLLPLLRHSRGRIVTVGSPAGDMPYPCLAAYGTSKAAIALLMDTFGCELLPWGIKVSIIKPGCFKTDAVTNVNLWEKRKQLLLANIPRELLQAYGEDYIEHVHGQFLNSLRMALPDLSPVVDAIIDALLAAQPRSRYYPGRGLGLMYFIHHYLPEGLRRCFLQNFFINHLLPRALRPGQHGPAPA
Procedure, shortened: (§3)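 Enzyme inhibition measured as blocking the interconversion between cortisone and cortisol by mouse HSD1 (reported as Ki) or mouse HSD2 (reported as IC50); values are means of at least two experiments.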

[16] = Volume of distribution at steady state in mouse at 10 mg/kg; type: ADME, organism-based; design: dose 10 mg/kg; conditions: in vivo, read-out: Vdss
[17] = Metabolic stability in human liver microsomes assessed as intrinsic clearance; type: ADME, Microsome; procedure, shortened: as §2
[18] = test system: Mus musculus; assay: Ex vivo inhibition of fat 11-beta-HSD1 in DIO mouse at 30 mg/kg, po after 7 hrs; type: functional; procedure, shortened: as §1
[19] = test system: Mus musculus; assay: Ex vivo inhibition of fat 11-beta-HSD1 in DIO mouse at 30 mg/kg, po after 16 hrs; type: functional; procedure, shortened: as §1
[20] = Volume of distribution at terminal phase in mouse at 10 mg/kg; type: ADME, organism-based; design: dose 10 mg/kg; conditions: in vivo, read-out: Vbeta
[21] = test system: Mus musculus; assay: Ex vivo inhibition of liver 11-beta-HSD1 in DIO mouse at 30 mg/kg, po after 16 hrs; type: functional; procedure, shortened: as §1
[22] = test system: Mus musculus; assay: Ex vivo inhibition of brain 11-beta-HSD1 in DIO mouse at 30 mg/kg, po after 7 hrs; type: functional; procedure, shortened: as §1
[23] = Plasma clearance in monkey at 2.5 mg/kg, iv; type: ADME, organism-based, Macaca mulatta; design: dose 2.5 mg/kg, route intravenous; conditions: rhesus monkey
[24] = test system: Mus musculus; assay: Ex vivo inhibition of liver 11-beta-HSD1 in DIO mouse at 30 mg/kg, po after 1 hr; type: functional; procedure, shortened: as §1
[25] = Metabolic stability in mouse liver microsomes assessed as intrinsic clearance; type: ADME, Microsome; procedure, shortened: as §2
[26] = Volume of distribution at terminal phase in monkey at 2.5 mg/kg; type: ADME, organism-based, Macaca mulatta; design: dose 2.5 mg/kg; conditions: rhesus monkey, in vivo, read-out: Vbeta
[27] = target: 11-beta-hydroxysteroid dehydrogenase 1 (Mus musculus, UniProt P50172); assay: Inhibition of mouse HSD1 assessed as interconversion of cortisone to cortisol; procedure, shortened: as §3
Chain of 11-beta-hydroxysteroid dehydrogenase 1 (P50172 whole entry): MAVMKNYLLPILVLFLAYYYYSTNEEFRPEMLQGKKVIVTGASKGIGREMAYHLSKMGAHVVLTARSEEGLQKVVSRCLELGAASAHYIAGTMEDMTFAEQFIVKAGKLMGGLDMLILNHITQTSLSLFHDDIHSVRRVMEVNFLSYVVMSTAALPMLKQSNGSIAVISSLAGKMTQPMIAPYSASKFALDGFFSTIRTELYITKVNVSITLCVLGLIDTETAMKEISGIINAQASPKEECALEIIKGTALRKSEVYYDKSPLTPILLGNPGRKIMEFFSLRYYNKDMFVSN

[28] = Metabolic stability in monkey hepatocytes assessed as intrinsic clearance; type: ADME, cell-based, Macaca mulatta, Liver, Hepatocyte; conditions: rhesus monkey; procedure, shortened: as §2
[29] = test system: Mus musculus; assay: Ex vivo inhibition of liver 11-beta-HSD1 in DIO mouse at 30 mg/kg, po after 7 hrs; type: functional; procedure, shortened: as §1

In the case of `CC(C)(Oc1ccc(F)cc1Cl)C(=O)N[C@H]1C2CC3CC1C[C@](S(C)(=O)=O)(C3)C2`, the inhibition in vivo at 30 mg/kg [1] is reported as 87%, the Vd [2] is reported as 2.7 L/kg and the clearance [3] is reported as 18.3 mL/min/kg. It also gave an inhibition in vivo at 30 mg/kg [4] of 77%, an AUC [5] of 6810 ng·h/mL and a bioavailability [6] of 109%. The CLint scaled [7] was 25 mL/min/kg, the half-life [8] was 1 h and the bioavailability [9] was 100%. The AUC [10] was 8900 ng·h/mL, the remaining at 0.5 h [11] was 57% and the inhibition in vivo at 30 mg/kg [12] was 90%. The half-life [13] was 5.1 h, the CLint scaled [14] was 3.33 mL/min/kg and the IC50 [15] was over 100000 nM. For the same molecule, the Vd [16] was 1.5 L/kg, the CLint scaled [17] was 26.7 mL/min/kg and the inhibition in vivo at 30 mg/kg [18] was 93%. For the same molecule, the inhibition in vivo at 30 mg/kg [19] was 86%, the Vd [20] was 1.7 L/kg and the inhibition in vivo at 30 mg/kg [21] was 89%. It also gave an inhibition in vivo at 30 mg/kg [22] of 90%, a clearance [23] of 6.67 mL/min/kg and an inhibition in vivo at 30 mg/kg [24] of 95%. It also gave a CLint scaled [25] of 100 mL/min/kg, a Vd [26] of 3.1 L/kg and a Ki [27] of 4 nM. For the same molecule, the CLint scaled [28] was 1.67 mL/min/kg and the inhibition in vivo at 30 mg/kg [29] was 95%.
